{
  "source": "paper PMC3947130",
  "about": "(Molecular cancer therapeutics, 2013)",
  "key": {"MDA-MB-231 cells": {"tested_on": "MDA-MB-231 cells", "assay": "TRAIL-induced killing / TRAIL sensitization, cell viability", "type": "cell-based, human", "outline": "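MDA-MB-231 cells in DMEM/10% FBS seeded at 5000 cells/well and left to attach overnight. Pre-treated 4 h at 37°C with vehicle (0.1% DMSO) or 5 μM test compound, then TRAIL (up to 100 ng/mL) added for 20 h at 37°C. After 30 min at room temperature, CellTiter-Glo luminescence read. At least triplicate, at least three independent times.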"}, "[1]": {"tested_on": "non-canonical NF-κB pathway", "assay": "Immunoblot of non-canonical NF-κB pathway", "type": "cell-based, human", "conditions": "MDA-MB-231 cells, 5 μM, 24 h, Fig. 4D", "outline": "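MDA-MB-231 cells grown in DMEM with 10% FBS, exposed to vehicle or 5 μM test compound for 24 h. Cell protein extracts immunoblotted for NIK, phospho-NF-κB2, NF-κB2 and cIAP-1/-2, with Erk 1/2 as loading control. HRP-conjugated anti-rabbit or anti-mouse secondary applied for 1 h, then enhanced chemiluminescence detection.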"}},
  "note": "Entries after “also recorded” stand apart in the source; their conditions may differ.",
  "data": [
    {"molecule": "Cc1ccc(S(=O)(=O)/C=C/C#N)cc1", "note": "[BAY 11-7082, reference compound]", "values": [
      {"measurement": "effect of IKK inhibition in the model systems", "setting": "MDA-MB-231 cells; data not shown", "value": "failed to have any effect"}
    ]},
    {"molecule": "CN[C@@H](C)C(=O)N[C@H]1CCO[C@H]2CC(C)(C)[C@@H](C(=O)N[C@@H]3CCCc4ccccc43)N2C1=O", "note": "[SBI-0636457]", "values": [
      {"measurement": "NIK levels", "setting": "[1]", "value": "profound induction of NIK levels"},
      {"measurement": "phosphorylation and processing of NF-κB2", "setting": "[1]", "value": "enhanced phosphorylation and processing of NF-κB2"}
    ]},
    {"molecule": "O=Cc1coc2ccccc2c1=O", "note": "[3-FC, reference compound]", "values": [
      {"measurement": "sensitization to TRAIL", "setting": "MDA-MB-231 cells; 3-FC alone with TRAIL, Supp. Fig. S1D", "value": "results in sensitization to TRAIL"},
      {"measurement": "sensitization to TRAIL with IAP inhibition", "setting": "MDA-MB-231 cells; 3-FC together with IAP inhibition, Supp. Fig. S1D", "value": "induces even greater sensitization"}
    ]},
    {"molecule": "CC(C)[C@H](NC(=O)[C@H](C)N)C(=O)N[C@@H](C)C(=O)NNc1ccccc1", "note": "[MLS-0412113]", "values": [
      {"measurement": "sensitization to TRAIL-mediated cell killing", "setting": "MDA-MB-231 cells; 5 μM pre-treatment 4 h, then TRAIL 20 h, Fig. 2B", "value": "no activity; also recorded: lacked TRAIL sensitizing ability altogether"}
    ]},
    {"molecule": "Tumor Necrosis Factor Related Apoptosis Inducing Ligand (protein, UniProt P50591 1-281, looked up) Tumor necrosis factor ligand …: MAMMEVQGGPSLGQTCVLIVIFTVLLQSLCVAVTYVYFTNELKQMQDKYSKSGIACFLKEDDSYWDPNDEESMNSPCWQVKWQLRQLVRKMILRTSEETISTVQEKQQNISPLVRERGPQRVAAHITGTRGRSNTLSSPNSKNEKALGRKINSWESSRSGHSFLSNLHLRNGELVIHEKGFYYIYSQTYFRFQEEIKENTKNDKQMVQYIYKYTSYPDPILLMKSARNSCWSKDAEYGLYSIYQGGIFELKENDRIFVSVTNEHLIDMDHEASFFGAFLVG", "values": [
      {"measurement": "cell death by TRAIL alone", "setting": "MDA-MB-231 cells; TRAIL alone, up to 100 ng/mL, 20 h, Fig. 2B", "value": "fails to induce appreciable cell death"}
    ]}
  ]
}
